Data set [1] in a line: Cytotoxicity against human HepG2 cells assessed as cell viability at 15 uM incubated for 2 hrs by MTT assay relative to control. The format is cell-based. The settings on record: read-out: Activity. In a few lines:
(§1)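 HepG2 human hepatoma cells; viability read by MTT assay, with 0.1% DMSO as vehicle control. Viability given as % of control, mean ± SEM (n = 3); p < 0.05 taken as significant.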
For orientation: Tetrazolium dyes change colour on reduction, which living cells bring about.

Data set [2] is described as follows: Cytotoxicity against human HepG2 cells assessed as cell viability at 7.5 uM incubated for 2 hrs by MTT assay relative to control. The class given is cell-based. The settings on record: read-out: Activity. Put shortly: as §1
In data set [3] the target is T1, Amine oxidase [flavin-containing] A (Homo sapiens, UniProt P21397).
T1 sequence (P21397 whole entry): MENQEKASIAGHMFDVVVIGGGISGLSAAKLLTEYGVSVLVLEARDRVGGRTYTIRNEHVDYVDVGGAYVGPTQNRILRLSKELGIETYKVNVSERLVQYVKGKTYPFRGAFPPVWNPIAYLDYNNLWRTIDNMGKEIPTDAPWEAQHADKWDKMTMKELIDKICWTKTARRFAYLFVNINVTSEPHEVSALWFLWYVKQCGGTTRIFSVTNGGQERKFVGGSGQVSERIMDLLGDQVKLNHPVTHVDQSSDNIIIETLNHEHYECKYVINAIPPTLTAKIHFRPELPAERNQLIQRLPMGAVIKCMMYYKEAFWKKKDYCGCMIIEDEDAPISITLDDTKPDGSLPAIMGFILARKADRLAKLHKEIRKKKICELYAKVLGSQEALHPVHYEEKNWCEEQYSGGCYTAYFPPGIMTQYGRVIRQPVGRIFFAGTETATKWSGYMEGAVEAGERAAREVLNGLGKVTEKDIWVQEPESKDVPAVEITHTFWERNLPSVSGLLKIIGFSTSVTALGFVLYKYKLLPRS
As to the kind of experiment: Irreversible inhibition of human MAO-A assessed as residual enzyme activity at 4 fold IC50 incubated for 15 mins and measured before dialysis relative to control. In a few lines:
(§2)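 Recombinant hMAO-A (1 U/mL) was preincubated with inhibitor for 15 min at 37 °C in 0.05 M potassium phosphate, pH 7.4, with 5% sucrose and 1% DMSO. It was then dialyzed at 4 °C against 100 mM potassium phosphate, pH 7.4, 5% sucrose (12 000 MWCO), with buffer replaced twice over 24 h. Dialyzed and undialyzed mixtures were assayed together for MAO-A activity, in triplicate; residual activity is given as mean ± SEM.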

A short description of data set [4]: Cytotoxicity against human HepG2 cells assessed as cell viability at 30 uM incubated for 2 hrs by MTT assay relative to control. The format is cell-based. The settings on record: read-out: Activity. Put shortly:
as §1

For data set [5], the target named is T1, Amine oxidase [flavin-containing] A. Briefly: Irreversible inhibition of human MAO-A assessed as residual enzyme activity at 4 fold IC50 incubated for 15 mins and measured 24 hrs post dialysis relative to control. Particulars: 24.25 h, time 1455 min. In a few lines:
as §2

The target is the same in data set [6]. As to the kind of experiment: Inhibition of recombinant human MAO-A expressed in baculovirus infected BTI insect cells using p-tyramine as substrate incubated for 30 mins by Amplex red reagent based fluorescence analysis.
Data set [7] relates to Mus musculus. As to the kind of experiment: Antidepressant-like activity in CD1 mouse assessed as reduction in immobility time at 30 mg/kg, po administered via gavage as single dose measured after 1 hr by Porsolt-forced swim test. The class given is functional, organism-based.
The subject of data set [8] is Mus musculus. As to the kind of experiment: Antidepressant-like activity in CD1 mouse assessed as reduction in immobility time at 30 mg/kg, po administered via gavage for 7 days and measured 1 h post last dose by Porsolt-forced swim test. The format is functional, organism-based. Particulars: time 7.0 day. Put shortly:
(§3)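 Male albino CD-1 mice (20–25 g), 12 h light/dark, food and water ad libitum. Dosed by oral gavage once daily for 7 days in 200 μL 0.5% CMC; vehicle-only controls. […] Forced swim test run 1 h after the last dose. Immobility scored every 60 s over 6 min; n = 8–12.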

The target in data set [9] is T2, Amine oxidase [flavin-containing] B (Homo sapiens, UniProt P27338).
T2 sequence (P27338 whole entry): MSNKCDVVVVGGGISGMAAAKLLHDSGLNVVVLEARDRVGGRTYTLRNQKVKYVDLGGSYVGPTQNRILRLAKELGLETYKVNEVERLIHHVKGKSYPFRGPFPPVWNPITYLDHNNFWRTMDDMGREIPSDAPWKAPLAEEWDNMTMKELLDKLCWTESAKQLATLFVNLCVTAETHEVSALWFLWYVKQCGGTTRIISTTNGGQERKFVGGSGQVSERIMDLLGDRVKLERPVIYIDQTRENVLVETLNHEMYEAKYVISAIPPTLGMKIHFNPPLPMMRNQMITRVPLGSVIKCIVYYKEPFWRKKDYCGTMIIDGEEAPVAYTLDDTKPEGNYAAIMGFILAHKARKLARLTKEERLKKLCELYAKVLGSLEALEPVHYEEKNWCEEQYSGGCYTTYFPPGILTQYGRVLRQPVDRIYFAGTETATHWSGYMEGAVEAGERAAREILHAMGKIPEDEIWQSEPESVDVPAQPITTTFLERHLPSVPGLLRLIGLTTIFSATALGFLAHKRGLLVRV
As to the kind of experiment: Reversible inhibition of human MAO-B assessed as residual enzyme activity at 4 fold IC50 incubated for 15 mins and measured before dialysis relative to control. Put shortly:
(§4)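 Dialysed (MWCO 12 000) at 4 °C for 24 h against 100 mM potassium phosphate pH 7.4, 5% sucrose, buffer changed twice. Dialysed and undialysed mixtures assayed together; residual activity from triplicates.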

The subject of data set [10] is Mus musculus. As to the kind of experiment: Antidepressant-like activity in CD1 mouse assessed as maximum efficacy at 20 mg/kg, po administered as subchronic dose gavage for 7 days and measured 1 h post last dose by Porsolt-forced swim test. The settings on record: time 7.0 day. The class given is functional, organism-based. In a few lines: as §3
Data set [11] has as its target T2, Amine oxidase [flavin-containing] B. As to the kind of experiment: Inhibition of recombinant human MAO-B expressed in baculovirus infected BTI insect cells using p-tyramine as substrate incubated for 30 mins by Amplex red reagent based fluorescence analysis. The format is cell-based.
The target of data set [12] is T1, Amine oxidase [flavin-containing] A. As to the kind of experiment: Reversible inhibition of human MAO-A assessed as residual enzyme activity at 4 fold IC50 incubated for 15 mins and measured 24 hrs post dialysis by dialysis method relative to control. The settings on record: 24.25 h, time 1455 min. In a few lines:
as §4

In data set [13] the target is T2, Amine oxidase [flavin-containing] B. As to the kind of experiment: Reversible inhibition of human MAO-B assessed as residual enzyme activity at 4 fold IC50 incubated for 15 mins and measured 24 hrs post dialysis relative to control. Particulars: 24.25 h, time 1455 min. Put shortly: as §4
Data set [14] can be described thus: Effect on locomotor activity in CD1 mouse assessed as total distance traveled at 30 mg/kg, po administered via gavage for 7 days by open field test. The class given is ADME, organism-based. Particulars: in vivo, 168 h, time 7 day. In a few lines: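 Each mouse placed in the centre of a 50 × 50 × 30 cm black box and video-tracked; total distance travelled over 5 min; n = 8–10.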

For data set [15], the target named is T1, Amine oxidase [flavin-containing] A. As to the kind of experiment: Reversible inhibition of human MAO-A assessed as residual enzyme activity at 4 fold IC50 incubated for 15 mins and measured before dialysis by dialysis method relative to control. Put shortly: as §4

Active and inactive are the calls of the source. The rule behind the calls is not given here.

As for `C#CCN(C)[C@H](C)Cc1ccccc1` [SELEGILINE], the viability at 2 h, 15 µM in data set [1] was determined as 87.2%. Further, in data set [2], the viability at 2 h, 7.5 µM amounted to 90%. Further, the Activity is reported as 89.96% in [3] and 90.01% in data set [5]. In addition, in [4], the viability at 2 h, 30 µM amounted to 84%.

What is called Ki is the equilibrium dissociation constant of an inhibitor or competing ligand from its target. For `COc1ccc(C(/C=C/c2cccc(OC)c2OC)=N/NC(=O)Cn2c(=O)oc3ccc(Cl)cc32)cc1`, the results for the Ki in data set [6] and in data set [11] were 0.01 µM and 1850 µM, respectively. Further, the result with Mus musculus [7] and in the data set with Mus musculus [8] was Active. Also, the viability at 2 h, 15 µM in [1] is 99.1%. The Activity in data set [9] is 82.37%; in data set [12], 93.57%; in data set [13] it was 95.21%; in [14], “Non-Toxic”; in data set [15], 20.16%. The result in the data set with Mus musculus [10] was inactive. In addition, the viability at 2 h, 7.5 µM in [2] is 118%. The viability at 2 h, 30 µM in data set [4] was 88.5%.

Values taken from ChEMBL document CHEMBL4706681, “New 2-Pyrazoline and Hydrazone Derivatives as Potent and Selective Monoamine Oxidase A Inhibitors” (J Med Chem, 2021).
